Assay results from article PMC4059944 (Nature, 2014).
Values joined by “and” are separate entries in the source; they are usually repeats but may differ in a detail not shown here. Identical values can stand only once.

B1: Ctf4 N-terminal deletion (Ctf4CTD, aa 461-927) (domain or fragment)
chain: THSFPISLANTGKFRYMPFSPAGTPFGFTDRRYLTMNEVGYVSTVKNSEQYSITVSFFDVGRFREYHFEDLFGYDLCFLNEKGTLFGQSKTGQIQYRPHDSIHSNWTKIIPLQAGERITSVAATPVRVIVGTSLGYFRSFNQFGVPFAVEKTSPIVALTAQNYRVFSVHYSQFHGLSYSLSELGTSSKRYYKRECPLPMSLPNINSDMKKDANLDYYNFNPMGIKSLFFSSYGDPCIFGSDNTLLLLSKWRSPEESKWLPILDSNMEIWKMSGGKETTDIHVWPLALAYDTLNCILVKGKHIWPEFPLPLPSEMEIRMPVFVKSKLLEENKAILNKKNEIGADTEAEEGEEDKEIQIPVSMAAEEEYLRSKVLSELLTDTLENDGEMYGNENEVLAALNGAYDKALLRLFASACSDQNVEKALSLAHELKQDRALTAAVKISERAELPSLVKKINNIREARYEQQLK

Legend:
Ctf4CTD [1] = experiment: Fluorescence polarization; format: binding, yeast (S. cerevisiae); conditions: fluorescence anisotropy, 25°C, 20 mM HEPES pH 7.2, 140 mM KCl, 5% (w/v) glycerol; 40 nM (Sld5) or 50 nM (Pol1) fluorescein-labeled peptide; mean of three independent experiments
Ctf4CTD [2] = experiment: X-ray crystallography of Ctf4CTD crystals soaked with peptide; format: binding, yeast (S. cerevisiae); conditions: soaked 24 hours at 19 °C
[3] = molecular target: T1, GINSPsf1ΔC (Strep III-tagged, for electron microscopy) (S. cerevisiae, UniProt Q12146 1-194; Q12488 1-164; P40359 1-213; Q03406 1-294); experiment: negative-stain single-particle electron microscopy
T1 sequence 1: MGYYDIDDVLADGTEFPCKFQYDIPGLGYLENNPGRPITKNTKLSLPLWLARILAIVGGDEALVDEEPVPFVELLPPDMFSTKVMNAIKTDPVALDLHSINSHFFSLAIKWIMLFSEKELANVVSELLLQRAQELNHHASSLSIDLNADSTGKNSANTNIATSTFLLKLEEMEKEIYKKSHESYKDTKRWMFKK
T1 sequence 2: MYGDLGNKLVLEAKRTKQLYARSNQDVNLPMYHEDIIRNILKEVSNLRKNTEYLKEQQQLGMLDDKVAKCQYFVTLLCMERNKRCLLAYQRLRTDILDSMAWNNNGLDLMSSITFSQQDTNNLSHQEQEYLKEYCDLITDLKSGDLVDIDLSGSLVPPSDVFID
T1 sequence 3: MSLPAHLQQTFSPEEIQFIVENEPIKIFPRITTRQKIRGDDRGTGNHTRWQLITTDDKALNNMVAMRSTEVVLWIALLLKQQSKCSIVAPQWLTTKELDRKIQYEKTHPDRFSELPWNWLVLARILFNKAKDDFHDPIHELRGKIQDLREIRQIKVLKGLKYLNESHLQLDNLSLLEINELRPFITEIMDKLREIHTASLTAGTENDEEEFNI
T1 sequence 4: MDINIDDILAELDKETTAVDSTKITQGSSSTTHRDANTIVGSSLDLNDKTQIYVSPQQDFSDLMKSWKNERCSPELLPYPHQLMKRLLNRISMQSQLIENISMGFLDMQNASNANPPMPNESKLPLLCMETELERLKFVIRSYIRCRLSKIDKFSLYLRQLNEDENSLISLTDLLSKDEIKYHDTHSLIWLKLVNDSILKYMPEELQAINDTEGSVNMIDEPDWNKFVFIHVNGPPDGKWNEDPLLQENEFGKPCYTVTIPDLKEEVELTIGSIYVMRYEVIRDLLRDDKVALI

[4] = molecular target: the molecule itself; experiment: negative-stain single-particle electron microscopy
[5] = Multi-angle laser scattering; format: physicochemical, yeast (S. cerevisiae); conditions: size exclusion chromatography - MALS
How it was run: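 Recombinant His-tagged full-length yeast Ctf4, expressed in E. coli BL21(DE3)-CodonPlus (1 mM IPTG, 37°C, 2 h), purified by Ni-NTA, Mono Q ion exchange and Superdex 200 gel filtration. About 100 μg loaded onto an HPLC size-exclusion column equilibrated in 150 mM NaCl, 20 mM Tris pH 8.0, 1 mM DTT. Eluate read by 8-angle light scattering and refractive index detectors.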

CMG helicase = conditions: yeast cells; cited from earlier work
[6] = molecular target: T2, Ctf4CTD (yeast Ctf4 amino acids 471 to 927) (S. cerevisiae, UniProt Q01454 471-927); experiment: native MS
T2 sequence: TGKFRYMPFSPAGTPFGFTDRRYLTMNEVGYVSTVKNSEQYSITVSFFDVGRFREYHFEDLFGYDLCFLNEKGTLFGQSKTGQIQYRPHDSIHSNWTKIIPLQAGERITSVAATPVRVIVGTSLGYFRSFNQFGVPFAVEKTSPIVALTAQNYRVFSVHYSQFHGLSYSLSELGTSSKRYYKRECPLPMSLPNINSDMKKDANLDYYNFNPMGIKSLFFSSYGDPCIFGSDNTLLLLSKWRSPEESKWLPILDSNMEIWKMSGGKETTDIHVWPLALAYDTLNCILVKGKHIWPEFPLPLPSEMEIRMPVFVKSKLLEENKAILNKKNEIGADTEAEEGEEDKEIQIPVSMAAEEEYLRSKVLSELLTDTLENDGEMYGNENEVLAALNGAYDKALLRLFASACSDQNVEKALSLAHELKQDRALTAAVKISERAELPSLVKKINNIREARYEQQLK

[7] = molecular target: T2, Ctf4CTD (yeast Ctf4 amino acids 471 to …); experiment: pull-down
[8] = molecular target: B1; experiment: negative-stain single-particle electron microscopy
Ctf4CTD trimer = experiment: Single-particle electron microscopy of Ctf4CTD complexes; format: binding, yeast (S. cerevisiae)

For “1- MDINIDDILAELDKETTAV -19 [Ctf4-binding sequence of Sld5]”, the “tighter association with Ctf4 compared to Pol1 (fold)” value (Ctf4CTD [1]) was ~ 5 fold.

With 137-IDNFDDILGEFES-149 [Pol1 peptide] the “occupancy of binding sites in Ctf4CTD trimer crystal” value (Ctf4CTD [2]; open crystal form) was “occupies each of the two binding sites available in this crystal form” and the “conformational change in helical domain of Ctf4CTD on binding” value (Ctf4CTD [2]) was “does not induce an appreciable conformational change in the helical domain of Ctf4CTD”.

In the case of MDINIDDILAELDKETTAV [Sld5], the “mode of interaction with Ctf4” value (Ctf4CTD [2]; compared with Ctf4-binding motif of Pol1) is reported as “near-identical mode of interaction”.

In the case of B1, the binding result [3] is reported as “binds” and the “stoichiometry N” value [4] is reported as 3.

B2: Ctf4: full-length yeast Ctf4 protein (protein)
chain: MVSVIDKLVFDFGGKTLVSLAPDNNTLCVANKNGLTKILKTNNPEEEPETLDSSKLVSSIKCYSNSHFLMTTMQGDALRYNIDSSQEELLARFALPLRDCCVIHSGKMAVFGGDDLELILLELDDETHKKHAIKIDEQVSQISYNSQMNILAVSMINGKVQIFSLTSTIPNKVHELNDYIVANSYDDTHRDKILSNMMDDIDKDNDNDLSETADPDENNVADPEFCAANRICTRVAWHPKGLHFALPCADDTVKIFSIKGYSLQKTLSTNLSSTKAHFIDLQFDPLRGTYIAAVDLNNKLTVWNWETSEIHYTREFKRKITNIAWKIQADSKTLDLVLGTWSGSIAIVQNLAESVVSNIPDQSVAESSTKHGLFVDSESDLENLEGNDDINKSDKLFSDITQEANAEDVFTQTHDGPSGLSEKRKYNFEDEEDFIDDDDGAGYISGKKPHNEHSYSRVHKTHSFPISLANTGKFRYMPFSPAGTPFGFTDRRYLTMNEVGYVSTVKNSEQYSITVSFFDVGRFREYHFEDLFGYDLCFLNEKGTLFGQSKTGQIQYRPHDSIHSNWTKIIPLQAGERITSVAATPVRVIVGTSLGYFRSFNQFGVPFAVEKTSPIVALTAQNYRVFSVHYSQFHGLSYSLSELGTSSKRYYKRECPLPMSLPNINSDMKKDANLDYYNFNPMGIKSLFFSSYGDPCIFGSDNTLLLLSKWRSPEESKWLPILDSNMEIWKMSGGKETTDIHVWPLALAYDTLNCILVKGKHIWPEFPLPLPSEMEIRMPVFVKSKLLEENKAILNKKNEIGADTEAEEGEEDKEIQIPVSMAAEEEYLRSKVLSELLTDTLENDGEMYGNENEVLAALNGAYDKALLRLFASACSDQNVEKALSLAHELKQDRALTAAVKISERAELPSLVKKINNIREARYEQQLK
For B2, the “oligomeric state in solution (MALS)” value [5] is listed as “stable homotrimers in solution”, the “oligomeric state in solution (MALS)” value ([5]; listed as full-length Ctf4) is listed as “stable trimer in solution” and the “salt concentration resisted by association of Ctf4 with CMG” value (CMG helicase) is listed as at least 700 mM.

With IDNFDDILGEFES [Pol1 peptide 137-IDNFDDILGEFES-149] the “stoichiometry N” value [6] was 1 peptides per Ctf4CTD trimer and 2 peptides per Ctf4CTD trimer and 3 peptides per Ctf4CTD trimer.

In the case of MDINIDDILAELDKETTAV [Sld5 peptide 1-MDINIDDILAELDKETTAV-19], the “stoichiometry N” value [6] is reported as 1 peptides per Ctf4CTD trimer and 2 peptides per Ctf4CTD trimer and 3 peptides per Ctf4CTD trimer.

MDINIDDILAEADKETTAVD (domain or fragment) [GST-Sld5 (1-20) L12A]: binds [7].

MDINIDDILAELDKETTAVD (domain or fragment) [GST-Sld5 (residues 1 to 20)]: binds [7].

B3: Pol1NTD (Pol1-NTD-ProteinA: N-terminal region of Pol1, residues 1 to 351, fused to Protein A) (domain or fragment)
chain: MSSKSEKLEKLRKLQAARNGTSIDDYEGDESDGDRIYDEIDEKEYRARKRQELLHDDFVVDDDGVGYVDRGVEEDWREVDNSSSDEDTGNLASKDSKRKKNIKREKDHQITDMLRTQHSKSTLLAHAKKSQKKSIPIDNFDDILGEFESGEVEKPNILLPSKLRENLNSSPTSEFKSSIKRVNGNDESSHDAGISKKVKIDPDSSTDKYLEIESSPLKLQSRKLRYANDVQDLLDDVENSPVVATKRQNVLQDTLLANPPSAQSLADEEDDEDSDEDIILKRRTMRSVTTTRRVNIDSRSNPSTSPFVTAPGTPIGIKGLTPSKSLQSNTDVATLAVNVKKEDVVDPETDT
For B3, the binding result [8] was “binds”, the “Ctf4CTD - GINS - Pol1NTD complexes observed” value (Ctf4CTD trimer; reconstituted hetero-assemblies, Pol1 residues 1 to 351 fused to Protein A) was “varied stoichiometries, with partial or full occupancy of the Ctf4 trimer” and the “Ctf4CTD - Pol1NTD complex observed” value (Ctf4CTD trimer; reference-free class averages, box size 448 Å) was “ring-shaped core linked to one mobile globular density”.

MDINIDAILAELDKETTAVD (domain or fragment) [GST-Sld5 (1-20) D7A]: binds [7].
